Consider two compounds from ChEMBL document CHEMBL3421581, “A solid-phase combinatorial approach for indoloquinolizidine-peptides with high affinity at D(1) and D(2) dopamine receptors” (Eur J Med Chem, 2015).

In assay [1] the target is D(2) dopamine receptor (Homo sapiens) (UniProt P14416). In words: Displacement of [3H]-YM09151-2 from dopamine D2 receptor (unknown origin) expressed in sheep striatum membranes assessed as high affinity constant measured per mg of protein after 2 hrs by scintillation counting analysis. The note with it: Membrane. The class given is cell membranes. The essentials:
(§1)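 Sheep striatal membranes (0.2–0.5 mg protein/mL), 2 h at 25 °C in 50 mM Tris-HCl pH 7.4 with 10 mM MgCl2. Radioligand was [3H]-SCH 23390 for D1R (nonspecific: 50 μM SCH 23390) or [3H]-YM 09151-2 for D2R (nonspecific: 50 μM raclopride). Competitor tested at 9 concentrations, 1 nM–50 μM, in triplicate. Total binding fitted by nonlinear regression to a two-site model. Means ± SD of three experiments.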
Background: Loss of bound radioactivity is the signal in a displacement assay; it reports binding, not function.

Assay [2] has the same target. In words: Displacement of [3H]-YM09151-2 from dopamine D2 receptor (unknown origin) expressed in sheep striatum membranes assessed as low affinity constant measured per mg of protein after 2 hrs by scintillation counting analysis. The conditions noted are these: Membrane. The class given is cell membranes. In outline:
as §1

For assay [3] the target is unchanged. In words: Allosteric modulating activity at dopamine D2 receptor (unknown origin) expressed in sheep striatum membranes assessed as change in D2R antagonist [3H]-YM09151-2 Koff at 3 uM preincubated for 2 hrs followed by [3H]-YM09151-2 addition by rapid filtration and radioactivity counting. The class given is cell membranes. The note with it: Membrane, in the assay text read “preincubated for 1 hr” for “preincubated for 2 hrs”. The essentials: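 Sheep striatal membranes (0.2 mg protein/mL) preincubated 1 h at 25 °C ± 3 μM test ligand in 50 mM Tris-HCl pH 7.4 with 10 mM MgCl2, then 1 nM [3H]-YM 09151-2 added. After 2 h, dissociation started with 10 μM unlabeled YM 09151-2. Total binding measured at intervals by GF/C filtration and scintillation counting. Nonspecific binding taken after 90 min with 10 μM YM 09151-2.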

For assay [4] the target is unchanged. As to the kind of experiment: Antagonist activity at dopamine D2 receptor (unknown origin) transfected in CHO cells assessed as inhibition of YM09151-2 -induced downregulation of phosphorylated ERK1/2 level at 10 uM after 5 mins by Western blot analysis. Type of assay: cell-based. In outline: (§2)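 D2R cDNA transiently transfected into CHO cells by Lipofectamine, used 48 h later. Cells were kept serum-free for 16 h, optionally pretreated 5 min with 1 μM YM 09151-2, then exposed to ligands for 5 min (combined condition used 10 μM test ligand). Lysed in ice-cold buffer, phospho-ERK1/2 read by infrared scanning. Means ± SEM, 3 experiments in duplicate, unpaired t-test vs basal.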
For orientation: A western blot detects proteins with antibodies after separation by electrophoresis.

The target is the same in assay [5]. As to the kind of experiment: Agonist activity at dopamine D2 receptor (unknown origin) transfected in CHO cells assessed as increase in ERK1/2 phosphorylation after 5 mins by Western blot analysis. Type of assay: cell-based. In outline:
as §2

SMILES strings stand for the structures. The source made the active and inactive calls. No cut-off for these calls is given here.

Chain of D(2) dopamine receptor (Homo sapiens) (P14416 whole entry): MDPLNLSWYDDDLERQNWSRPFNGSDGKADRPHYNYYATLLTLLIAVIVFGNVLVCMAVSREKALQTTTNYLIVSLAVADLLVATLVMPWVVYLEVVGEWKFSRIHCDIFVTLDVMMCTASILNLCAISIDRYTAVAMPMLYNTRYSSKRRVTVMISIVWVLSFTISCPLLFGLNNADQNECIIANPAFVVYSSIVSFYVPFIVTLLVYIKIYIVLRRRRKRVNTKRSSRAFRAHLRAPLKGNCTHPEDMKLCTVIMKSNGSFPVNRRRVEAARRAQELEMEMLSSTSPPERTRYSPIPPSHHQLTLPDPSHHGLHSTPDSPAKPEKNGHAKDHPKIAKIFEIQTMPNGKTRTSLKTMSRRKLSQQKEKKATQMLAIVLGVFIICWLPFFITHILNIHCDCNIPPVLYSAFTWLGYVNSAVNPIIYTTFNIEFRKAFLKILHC

In the case of `NCCCC[C@H](NC(=O)[C@H](Cc1ccc(F)c(F)c1)NC(=O)[C@H]1CCCN1C(=O)CCCCCNC(=O)[C@@H]1CC[C@H]2c3[nH]c4ccccc4c3CCN2C1)C(N)=O`, the Activity in assay [1] turned out to be 0.06 pmol; in assay [2], 0.12 pmol.
For `NCCCC[C@H](NC(=O)[C@H](Cc1ccc(F)c(F)c1)NC(=O)[C@H]1CCCN1C(=O)CCCCCNC(=O)[C@H]1CC[C@@H]2c3[nH]c4ccccc4c3CCN2C1)C(N)=O`, the Activity in assay [1] is 0.04 pmol; in assay [2] it was 0.12 pmol; in assay [5] it was “Dose-dependent effect”. For the same compound, in assay [3], the result was inactive. Further, in assay [4], the inhibition entry is “inactive”.
